Measurements: ChEMBL document CHEMBL3865784 (Eur J Med Chem, 2016)

Legend:
[1] = Cytotoxicity against human PC3 cells overexpressing NQO1 assessed as reduction in cell viability after 72 hrs by MTT assay; assay type: functional, cell-based; settings: PC-3, 72 h
[2] = Cytotoxicity against human MDA-MB-435 cells overexpressing NQO1 assessed as reduction in cell viability after 72 hrs by MTT assay; assay type: functional, cell-based; settings: MDA-MB-435, 72 h
Procedure, shortened: (§1)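 Cancer lines from NCI, grown in RPMI 1640 with 10% FBS, 2 mM L-glutamine, penicillin/streptomycin, 37 °C, 5% CO2; seeded 0.1 × 10^6 cells/well (HL-60) or 0.7 × 10^5 cells/well (solid tumours). Compounds in DMSO, final 0.1% v/v; DMSO vehicle as negative control.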

[3] = Cytotoxicity against human HCT116 cells expressing NQO1 assessed as reduction in cell viability after 72 hrs by MTT assay; assay type: functional, cell-based; settings: HCT-116, 72 h; procedure, shortened: as §1
[4] = Cytotoxicity against NQO1-deficient human PBMC assessed as reduction in cell viability after 72 hrs by MTT assay; assay type: toxicity, cell-based; settings: pbmc
Mus musculus = organism: Mus musculus; assay: Cytotoxicity against NQO1-deficient mouse L929 cells assessed as reduction in cell viability after 72 hrs by MTT assay; assay type: toxicity, cell-based; settings: l929
[5] = Cytotoxicity against human SF295 cells overexpressing NQO1 assessed as reduction in cell viability after 72 hrs by MTT assay; assay type: functional, cell-based; settings: SF-295, 72 h
[6] = Cytotoxicity against human OVCAR8 cells overexpressing NQO1 assessed as reduction in cell viability after 72 hrs by MTT assay; assay type: functional, cell-based; settings: OVCAR-8, 72 h; procedure, shortened: as §1
[7] = Cytotoxicity against NQO1-deficient chinese hamster V79 cells assessed as reduction in cell viability after 72 hrs by MTT assay; assay type: toxicity, cell-based, Cricetulus griseus; settings: v79
[8] = Cytotoxicity against NQO1-deficient human HL60 cells assessed as reduction in cell viability after 72 hrs by MTT assay; assay type: functional, cell-based; settings: HL-60, 72 h; procedure, shortened: as §1

| SMILES | IC50 [1] [µM] | IC50 [2] [µM] | IC50 [3] [µM] | IC50 [4] [µM] | IC50 (Mus musculus) [µM] | IC50 [5] [µM] | IC50 [6] [µM] | IC50 [7] [µM] | IC50 [8] [µM] |
| --- | --- | --- | --- | --- | --- | --- | --- | --- | --- |
| O=C1C(Cl)=C(NCc2cn(C[Se]c3ccccc3)nn2)C(=O)c2ccccc21 | 2.25 | 2.01 | 3.25 | 6.34 | 3.43 | 2.93 | 2.58 | 2.51 |  |
| CC1(C)OC2=C(C(=O)c3ccccc3C2=O)C1N=[N+]=[N-] (stereo not given) | 4.09 | 2.52 | 3.3 | 3.16 | 3.68 | 3.04 | 3.53 |  | 2.23 |
| O=C1C2=C(C(=O)c3ccccc31)[C@H](c1ccccc1)[C@@H](n1cc(C[Se]c3ccccc3)nn1)CO2 | 7.79 | 6.82 | 7.22 |  | 7.16 | 5.58 |  | 6.74 | 8.26 |
| C#Cc1cccc(NC2CC(C)(C)OC3=C2C(=O)c2ccccc2C3=O)c1 (stereo not given) | > 14 | > 14 | > 14 | > 14 | > 14 | > 14 | > 14 | > 14 | > 14 |
| [N-]=[N+]=NC1=CC(=O)c2ccccc2C1=O | 2.16 | 2.36 | 4.27 | 8.64 | 5.17 | 3.41 | 3.51 | 5.77 |  |
| CC1(C)CCC2=C(O1)c1ccccc1C(=O)C2=O [LAPACHONE] |  | 0.25 | 0.87 | > 20.6 |  | 0.95 |  |  |  |
| CC1(C)OC2=C(C(=O)C(=O)c3ccccc32)C1N=[N+]=[N-] (stereo not given) | 1.74 |  | 0.89 |  | 2.67 |  | 1.34 | 3.27 |  |
| CC1(C)OC2=C(C(=O)c3ccccc3C2=O)C1n1cc(C[Se]c2ccccc2)nn1 (stereo not given) | 2.95 | 2.15 | 2.54 | 3.23 | 3.77 | 2.65 | 2.8 | 4.03 | 1.59 |
| O=C1C=C(n2cc(C[Se]c3ccccc3)nn2)C(=O)c2ccccc21 | > 12.7 | > 12.7 | > 12.7 | > 12.7 | > 12.7 | > 12.7 | > 12.7 | > 12.7 | > 12.7 |
| CC1(C)CC(n2cc(C[Se]c3ccccc3)nn2)C2=C(O1)C(=O)c1ccccc1C2=O (stereo not given) | 3.89 |  | 2.24 | 4.45 |  | 4.2 | 2.55 |  | 5.46 |
| O=C1C2=C(C(=O)c3ccccc31)[C@H](c1cccc3ccccc13)[C@@H](n1cc(C[Se]c3ccccc3)nn1)CO2 | > 8.67 | > 8.67 | > 8.67 | > 8.67 | > 8.67 | > 8.67 | > 8.67 | > 8.67 | > 8.67 |
| C#Cc1cccc(NC2C3=C(OC2(C)C)C(=O)c2ccccc2C3=O)c1 (stereo not given) | 5.15 | 3.93 | 4.6 | 6.46 |  | > 14.6 | 7.13 | 6.06 | 2.59 |
